Measurements collected from several papers.
Converted amounts (≈) assume the structure as drawn.

SMILES | tested on | read-out | technique | strain | time | endpoint | result
CCOC(=O)C1=C(C)N(C(C)=O)C(=O)NC1c1cn(-c2ccccc2)nc1-c1ccccc1 (stereo not shown) | Mycobacterium tuberculosis | microbial growth | resazurin | H37RV |  | MIC | 56.2 µM
C1N2CN3CN1CP(C2)C3.Cc1cc(C)n(C(C(=O)OC(C)C)n2nc(C)cc2C)n1.F[P-](F)(F)(F)(F)F.[Cu+] | A-431 | cell growth or viability | MTT |  | 72 h | IC50 | 11.3 µM
NNC(=O)c1ccncc1 | Mycobacterium tuberculosis | microbial growth |  | ATCC25177 H37RA | 14 days | MIC | 8 µg/mL
Cn1c(COc2ccc3nc4ccc(=O)cc-4oc3c2)cnc1[N+](=O)[O-] | Mycobacterium tuberculosis | microbial growth |  |  | 7 days | MIC90 | > 256 µM
Cc1sc2c(c1C)C(c1ccc(Cl)cc1)=N[C@@H](CC(=O)OC(C)(C)C)c1nnc(C)n1-2 | Ramos | cell growth or viability | ATP luminescence |  | 72 h | IC50 | 0.545 µM
Cc1cc(C(=O)O)ccc1-c1c2ccc(=O)cc-2oc2cc(OCc3ccc([N+](=O)[O-])o3)ccc12 | Mycobacterium tuberculosis | microbial growth |  |  | 7 days | MIC90 | 240 µM (≈ 113 µg/mL)
CCOC(=O)C1=C(C)NC(=NN)NC1c1ccc(F)cc1 (stereo not shown) | Mycobacterium tuberculosis | microbial growth | resazurin | H37RV |  | MIC | 85.5 µM
CC[C@@]1(O)C(=O)OCc2c1cc1n(c2=O)Cc2cc3ccccc3nc2-1 | HepG2 | cell growth or viability | MTT |  | 48 h | IC50 | 10.1 µM
COc1c(N2CC3CCCN(C(=O)OC(C)(C)C)C3C2)c(F)cc2c(=O)c(C(=O)OCc3cnc([N+](=O)[O-])s3)cn(C3CC3)c12 (stereo not shown) | Mycobacterium tuberculosis | microbial growth |  | H37RV |  | MIC | > 8 µM
N.N.[Cl][Pt][Cl] | A-431 | cell growth or viability | MTT |  | 72 h | IC50 | 2.1 µM
CCOC(=O)C1=C(C)NC(=O)NC1c1cn(-c2ccccc2)nc1-c1ccccc1 (stereo not shown) | Mycobacterium tuberculosis | microbial growth | resazurin | H37RV |  | MIC | 62.1 µM
COc1cccc(/C=N/N2C(=O)c3ccccc3NC2c2cccc(OC)c2O)c1O (stereo not shown) | Mycobacterium tuberculosis | microbial growth |  | ATCC25177 H37RA | 14 days | MIC | > 128 µg/mL
Cn1c([N+](=O)[O-])cnc1COc1ccc2nc3ccc(=O)cc-3oc2c1 | Mycobacterium tuberculosis | microbial growth |  |  | 7 days | MIC90 | > 256 µM
